# Source: PubChem (several laboratories)
# ADAM10 inh: inhibits human ADAM10; O14672; recombinant ADAM10, EDANS/DABCYL FRET peptide cleavage, 3 h; inhibition, % at 7 µM; 370,000 compounds, 0.62% hits;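 active means inhibition above a per-campaign cutoff equal to the mean of compounds falling between control-based bounds plus 3 SD, cut at about 20% in these data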;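 further: 0% = DMSO wells while the 100% control is not disclosed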
# Target sequence (O14672 214-748 limits assumed): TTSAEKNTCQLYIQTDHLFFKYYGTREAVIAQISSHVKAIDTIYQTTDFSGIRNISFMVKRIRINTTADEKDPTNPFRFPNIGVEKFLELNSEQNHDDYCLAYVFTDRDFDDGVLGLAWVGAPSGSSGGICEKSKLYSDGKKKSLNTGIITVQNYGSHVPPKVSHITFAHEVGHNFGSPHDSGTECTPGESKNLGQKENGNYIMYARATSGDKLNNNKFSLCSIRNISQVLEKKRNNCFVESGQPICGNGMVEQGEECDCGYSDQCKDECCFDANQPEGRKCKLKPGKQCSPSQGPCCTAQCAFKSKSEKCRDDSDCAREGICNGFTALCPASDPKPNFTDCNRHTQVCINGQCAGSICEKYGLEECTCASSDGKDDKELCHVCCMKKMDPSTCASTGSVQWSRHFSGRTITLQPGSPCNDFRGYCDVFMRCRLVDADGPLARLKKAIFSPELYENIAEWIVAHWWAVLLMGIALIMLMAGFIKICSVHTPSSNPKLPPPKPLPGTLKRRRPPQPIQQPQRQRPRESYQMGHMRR
# FAS-TE inh: inhibitors of human fatty acid synthase thioesterase domain; P49327; recombinant FAS-TE, OMFH fluorogenic substrate, fluorescence endpoint; inhibition, % at 15 µM; 360,000 compounds, 0.67% hits; AID 602261;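 active means compounds whose normalised, plate-corrected inhibition of enzyme fluorescence in the single-dose primary screen is 50% or more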;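 further: 0% = DMSO with enzyme and 100% = substrate without enzyme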
# SENP1 FRET inh: blocks the human SENP1 SUMO protease catalytic domain. Q9P0U3. recombinant SENP1 catalytic domain, CyPet-SUMO1-YPet FRET cleavage. inhibition, % at 10 µM. 360,000 compounds, 0.21% hits;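 active means inhibition at least 30% at 10 µM, raw YFP signal under a set limit, fluorescence ratio 0.5 to 1.5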;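 further: 0% = enzyme with DMSO and 100% = no enzyme wells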
#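 Material: hSENP1 catalytic domain, recombinant; medium: Tris pH 8 with BME, BSA, NP40 and catalase; compound: single concentration of 10 µM compound, 0.5% DMSO final; technique: FRET read of cyan and yellow fluorescence; timing: 50 min enzyme reaction, room temperature, light-protected; reagent: SFCypet-SUMO1-SFYpet substrate at 25 nM; control set: no-enzyme low, enzyme-DMSO high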
# ADAM17 inh: ADAM17 inhibition, QFRET primary screen; AID 720648; recombinant ADAM17, EDANS/DABCYL FRET peptide cleavage; P78536; 370,000 compounds, 0.83% hits; inhibition, % at 6.95 µM;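 active means inhibition above the mean of compounds lying between control limits plus 3 SD, set per campaign, cut at about 8.5% in these data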;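 further: 0% = DMSO-only wells as the low control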
# ADAM10 confirm: confirmation of inhibitors of human ADAM10; ADAM10 QFRET peptide cleavage, EDANS fluorescence; 2,100 compounds, 1% hits; inhibition, % at 6.95 µM; shares compounds with ADAM10 inh;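 active means inhibition above about 20% chosen separately for each screening run, limit read from the data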;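 further: 0% = DMSO wells and 100% = marimastat wells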
# ADAM17 ctr: ADAM17 inhibition, counter-screen for ADAM10 exosite hits. ADAM17 QFRET peptide cleavage, EDANS fluorescence. shares compounds with ADAM10 inh. AID 743214. inhibition, % at 6.95 µM. 2,100 compounds, 0.5% hits;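 active means mean triplicate inhibition above the solvent-only control wells' mean plus 3 SD, cut at about 12% in these data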;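 further: 0% = DMSO wells and 100% = marimastat wells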
# An asterisk follows results filed as active; . = not tested or not shown. An excerpt weighted towards active compounds, which were near 1.9% of everything screened.
SMILES,ADAM10 inh,FAS-TE inh,SENP1 FRET inh,ADAM17 inh,ADAM10 confirm,ADAM17 ctr
COCCCNC(=O)C[C@@H]1C(=O)N(CCc2ccc(Cl)cc2)C2=CCCCC[C@]21C(=O)OC,-9,.,.,-6,.,.
CC(C)(C)S(=O)N1Cc2cc(C(=O)N[C@@H]3CCN(Cc4ccccc4)C3)nc(-c3cccc(-c4cc5ccccc5o4)c3)c2[C@@H]1CCO (some centres not stated),20*,19,-16,6,18,9
CC(C)C[C@@H]1COc2cc(Br)ccc2S(=O)(=O)N1Cc1cn(Cc2ccc(Br)cc2)nn1,2,.,.,0,.,.
COC(=O)N1C[C@H](OCc2ccccc2)[C@H]2C[C@@H]1c1ccccc1O2,-12,.,.,5,.,.
COC(=O)CN1C(=O)[C@H]2[C@@H](/C=C/c3ccccc3)N3C(=O)CN(Cc4ccc(-c5ccccc5)cc4)C(=O)[C@@]3(C)[C@H]2C1=O,4,3,-1,2,.,.
Clc1ccccc1CSc1nnc(-c2ccccn2)n1Cc1ccco1,21*,12,-6,8,1,0
COc1ccc(-c2n[nH]c(C(F)(F)F)c2-c2cc3ccccc3o2)c(O)c1,22*,23,3,4,21*,10
O=C(Nc1nc2ccccc2s1)C1c2ccccc2Oc2ccccc21,28*,32,0,8,10,3
O=C(N[C@@H](Cc1ccccc1)C(=O)OCc1ccccc1)c1nc[nH]c1C(=O)NCc1ccccc1,21*,12,3,8,7,2
COc1cccc(-c2csc(N3CCN(CC(=O)NNC(=O)c4ccc(Cl)cc4)CC3)n2)c1,20*,-7,-1,5,0,0
COC(=O)[C@]12C[C@H](CC(=O)NCc3cccc(C(F)(F)F)c3)C(=O)N(Cc3ccc4c(c3)OCO4)C1=C[C@H](C(C)C)O[C@@H]2C1CC1,20*,.,.,8,7,3
CC(=O)Nc1ccc(-c2ccnc3c2CC(C)(C(=O)Nc2ccc(Cl)c(C(F)(F)F)c2)O3)cc1 (configuration not stated),20*,20,1,5,9,3
O=C1/C(=C/c2cccs2)N=C(c2cccs2)N1Nc1ccccc1,25*,19,-34,5,8,2
COc1cc(Br)cc(CNc2ccc(F)c([N+](=O)[O-])c2)c1O,20*,39,4,6,4,1
CN1C(=O)Cc2cc(S(=O)(=O)N3CCN(c4ccc(Cl)cc4)CC3)ccc21,21*,5,-1,8,-1,0
CCN(c1ccccc1)S(=O)(=O)c1cc(C(=O)Nc2ccc(F)c(F)c2)ccc1F,26*,35,1,8,8,3
COc1ccc(S[C@]2(C(=O)N3CCN(c4ncccn4)CC3)CC(=O)N(C(=O)c3ccccc3)[C@@H]2c2ccc(OC)cc2)cc1,-5,.,.,4,.,.
CCN=C1NC(c2ccc(C(F)(F)F)cc2)C(C(=O)OC)=C(C)N1Cc1ccccc1C(F)(F)F (configuration not stated),-13,.,.,-4,.,.
C=CCN1[C@H](CC(C)C)COc2cc(N3CCSCC3)ccc2S1(=O)=O,-2,.,.,-6,.,.
Cc1ccc(C)c(NS(=O)(=O)c2cc(C(=O)NCCC3=CCCCC3)ccc2C)c1,20*,24,2,7,4,2
CCOc1ccc(-n2c(COc3ccc(Cl)cc3)nnc2SCC(=O)Nc2ccc(OCc3ccccc3)cc2)cc1,6,.,.,2,.,.
CCNS(=O)(=O)c1ccc(CCC(=O)Nc2cc(Cl)ccc2Oc2ccccc2)cc1,21*,33,3,6,4,2
Cc1nnc(SCC(=O)Nc2cccc(S(N)(=O)=O)c2)n1-c1ccccc1,-7,-2,0,-8,.,.
COc1ccc(S(=O)(=O)Nc2ccc3c(c2)C(=O)N([C@H](C)CO)C[C@H](C)[C@@H](CN(C)C(=O)Nc2ccc(F)cc2)OCCCC[C@H](C)O3)cc1,-1,15,-1,-1,.,.
O=C(CC(c1ccccc1)c1ccccc1)Nc1ccc(Cl)cn1,23*,4,1,14*,2,1
SMILES,ADAM10 inh,FAS-TE inh,SENP1 FRET inh,ADAM17 inh,ADAM10 confirm,ADAM17 ctr
O=C(OC12CCCN(C1)/C(=C/c1ccc(Cl)cc1)C2)c1ccno1 (configuration not stated),2,.,.,1,.,.
CCOC(=O)N1CCN(CCC(=O)Nc2ccc(OC)cc2)CC1,71*,-8,1,-1,1,0
COc1ccc(CN(C)CC(=O)NC(=O)NC2CCCCC2)cc1,21*,3,2,-3,0,0
CC(C)(C)S(=O)N1Cc2cc(C(=O)O)nc(-c3cccc(-c4cc5ccccc5o4)c3)c2[C@H]1CCO (some centres not stated),-14,-4,-5,-3,.,.
C=CCNC(=O)CN(c1ccc(F)cc1)S(=O)(=O)c1ccc(OC)cc1,-4,-4,0,-3,.,.
Cc1ccc(C(=O)COC(=O)c2cccc(NC(=O)c3ccc([N+](=O)[O-])cc3[N+](=O)[O-])c2)cc1,25*,26,0,4,6,1
CC(=O)N[C@@H]1C[C@@H]2O[C@H](CO)CC[C@@H]2O[C@@H]1CCc1ccc(C#CC2(O)CCCC2)cc1,-1,.,.,-1,.,.
COC(=O)[C@]12C[C@H](CC(=O)NCc3cccs3)C(=O)N(Cc3ccco3)C1=C[C@H](COCc1ccccc1)O[C@@H]2C,-2,.,.,-2,.,.
Oc1ccc(C[C@H]2CNC(=S)N2CC2CCCN2C[C@H](Cc2ccc(O)cc2)N2C[C@H](Cc3ccccc3)N(CC3CCCCC3)C2=S)cc1 (some centres not stated),20*,-104,-1,13*,25*,9
CN(C)CCCNC(=O)c1c(N)[nH]c(C(=O)c2ccc(Br)cc2)c1-c1ccc(Br)cc1,-16,.,.,-3,.,.
CCC1(c2ccccc2)NC(=O)N(CC(=O)N(CC(=O)Nc2ccccc2C(F)(F)F)Cc2ccco2)C1=O (configuration not stated),81*,1,4,0,0,0
